Results reported in ChEMBL document CHEMBL5136969, “A niclosamide-tobramycin hybrid adjuvant potentiates cefiderocol against P. aeruginosa” (2021).
≈ marks a conversion by molar mass, not a printed value. Calls of active or inactive are those of the source.

What was measured:
[1] = test system: Acinetobacter baumannii; assay: Antibacterial activity against Acinetobacter baumannii AB92247 assessed as potentiation of cefiderocol antibacterial activity by measuring FIC after 18 hrs by microbroth dilution method; format: functional
Outline: (§1)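 Checkerboard in Mueller-Hinton broth: cefiderocol 2-fold diluted on one axis, adjuvant 2-fold on the other. Overnight cultures were adjusted to 0.5 McFarland in saline, diluted 1:50 in MHB, and inoculated at about 5 × 10^5 CFU/mL. Incubation was 18 h at 37 °C. Turbidity was read visually and confirmed at 590 nm. FIC index = FIC of antibiotic + FIC of adjuvant; ≤0.5 synergy, >4 antagonism.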

[2] = test system: Acinetobacter baumannii; assay: Antibacterial activity against Acinetobacter baumannii AB031 assessed as potentiation of cefiderocol antibacterial activity by measuring FIC after 18 hrs by microbroth dilution method; format: functional; outline: as §1
[3] = test system: Pseudomonas aeruginosa; assay: Antibacterial activity against MDR clinical isolate Pseudomonas aeruginosa PA88949 assessed as potentiation of cefiderocol antibacterial activity by measuring FIC index after 18 hrs by microbroth dilution method; format: functional
Outline: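 Checkerboard in MHB (iron-replete, not iron-depleted CAMHB). Cefiderocol was 2-fold serially diluted along one axis and the adjuvant along the other. Inoculum was 0.5 McFarland diluted 1:50, about 5 × 10^5 CFU/mL final. Incubation was 18 h at 37 °C, with turbidity read visually and confirmed at 590 nm. FIC was the MIC in combination over the MIC alone for each agent, and the FIC index was their sum. Cut-offs were ≤0.5 synergy, >0.5–4 additive, >4 antagonism.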

[4] = test system: Escherichia coli; assay: Potentiation of vancomycin-induced antibiotic activity against Escherichia coli ATCC 25922 assessed as MIC fold reduction at 8 ug/ml after 18 hrs by microbroth dilution method; format: functional; conditions: dose 8 µg/ml
[5] = test system: Escherichia coli; assay: Potentiation of pleuromutilin-induced antibiotic activity against Escherichia coli ATCC 25922 assessed as MIC fold reduction at 8 ug/ml after 18 hrs by microbroth dilution method; format: functional; conditions: dose 8 µg/ml
[6] = test system: Acinetobacter baumannii; assay: Potentiation of minocycline-induced antibiotic activity against Acinetobacter baumannii ATCC 17978 assessed as MIC fold reduction at 8 ug/ml after 18 hrs by microbroth dilution method; format: functional; conditions: dose 8 µg/ml
Outline: (§2)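 Adjuvant held at a fixed 8 μg/mL while the antibiotic was 2-fold serially diluted in Mueller-Hinton broth (MHB), per CLSI microbroth dilution. Overnight cultures were adjusted in saline to 0.5 McFarland, then diluted 1:50 in MHB to about 5 × 10^5 CFU/mL final, and incubated 18 h at 37 °C. MIC was the lowest concentration with no visible turbidity, confirmed at 590 nm. Fold potentiation = MIC alone / MIC with adjuvant.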

[7] = test system: Acinetobacter baumannii; assay: Potentiation of novobiocin-induced antibiotic activity against Acinetobacter baumannii ATCC 17978 assessed as MIC fold reduction at 8 ug/ml after 18 hrs by microbroth dilution method; format: functional; conditions: dose 8 µg/ml
[8] = test system: Pseudomonas aeruginosa; assay: Potentiation of ceftolozane-induced antibiotic activity against […] Pseudomonas aeruginosa PAO1 assessed as MIC fold reduction at 8 ug/ml after 18 hrs by microbroth dilution method; format: functional, organism-based; conditions: dose 8.0 µg/ml; outline: as §2
[9] = test system: Enterobacter cloacae; assay: Antibacterial activity against Enterobacter cloacae 121187 assessed as potentiation of cefiderocol antibacterial activity by measuring FIC after 18 hrs by microbroth dilution method; format: functional; outline: as §1
[10] = test system: Acinetobacter baumannii; assay: Antibacterial activity against Acinetobacter baumannii LAC-4 assessed as reduction in bacterial growth after 18 hrs by microbroth dilution method; format: functional
Outline: (§3)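 CLSI microbroth dilution in MHB. Overnight cultures were adjusted to 0.5 McFarland in saline, diluted 1:50, and inoculated at about 5 × 10^5 CFU/mL. Agents were 2-fold serially diluted and incubated 18 h at 37 °C. MIC is the lowest concentration without visible turbidity, confirmed by absorbance at 590 nm. Medium with and without cells served as controls.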

[11] = test system: Acinetobacter baumannii; assay: Potentiation of sulfamethoxazole-induced antibiotic activity against Acinetobacter baumannii ATCC 17978 assessed as MIC fold reduction at 8 ug/ml after 18 hrs by microbroth dilution method; format: functional; conditions: dose 8 µg/ml
[12] = test system: Pseudomonas aeruginosa; assay: Antibacterial activity against MDR clinical isolate Pseudomonas aeruginosa PA260 assessed as potentiation of cefiderocol antibacterial activity by measuring FIC index after 18 hrs by microbroth dilution method; format: functional
Outline: (§4)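 Checkerboard in MHB. Cefiderocol was 2-fold serially diluted along one axis and the adjuvant along the other. Inoculum was prepared from 0.5 McFarland saline suspensions diluted 1:50 in MHB, giving about 5 × 10^5 CFU/mL final. Plates ran 18 h at 37 °C, with turbidity confirmed at 590 nm. FIC = combination MIC ÷ MIC alone for each agent, and FIC index = sum of both. Interpretation: ≤0.5 synergy, >0.5–4 additive, >4 antagonism.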

[13] = test system: Escherichia coli; assay: Antibacterial activity against Escherichia coli 107115 assessed as reduction in bacterial growth after 18 hrs by microbroth dilution method; format: functional; outline: as §3
[14] = test system: Escherichia coli; assay: Potentiation of moxifloxacin-induced antibiotic activity against Escherichia coli ATCC 25922 assessed as MIC fold reduction at 8 ug/ml after 18 hrs by microbroth dilution method; format: functional; conditions: dose 8 µg/ml; outline: as §2
[15] = test system: Escherichia coli; assay: Potentiation of cindamycin-induced antibiotic activity against Escherichia coli ATCC 25922 assessed as MIC fold reduction at 8 ug/ml after 18 hrs by microbroth dilution method; format: functional; conditions: dose 8 µg/ml; outline: as §2
[16] = test system: Pseudomonas aeruginosa; assay: Antibacterial activity against MDR clinical isolate Pseudomonas aeruginosa PA264 assessed as reduction in bacterial growth after 18 hrs in presence of cefiderocol by microbroth dilution method; format: functional; outline: as §4
[17] = test system: Escherichia coli; assay: Antibacterial activity against Escherichia coli 94393 assessed as potentiation of cefiderocol antibacterial activity by measuring FIC after 18 hrs by microbroth dilution method; format: functional; outline: as §1
[18] = test system: Acinetobacter baumannii; assay: Potentiation of niclosamide-induced antibiotic activity against Acinetobacter baumannii ATCC 17978 assessed as MIC fold reduction at 8 ug/ml after 18 hrs by microbroth dilution method; format: functional; conditions: dose 8 µg/ml
[19] = test system: Staphylococcus epidermidis; assay: Antibacterial activity against methicillin-resistant Staphylococcus epidermidis 61589 assessed as reduction in bacterial growth after 18 hrs by microbroth dilution method; format: functional
Outline: (§5)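 Broth microdilution per CLSI in Mueller-Hinton broth (MHB). Overnight cultures were adjusted to 0.5 McFarland in saline, diluted 1:50 in MHB, and added at about 5 × 10^5 CFU/mL final to equal volumes of 2-fold serial dilutions of agent. Incubation was 18 h at 37 °C. MIC was the lowest concentration with no visible turbidity, confirmed by absorbance at 590 nm.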

[20] = test system: Pseudomonas aeruginosa; assay: Antibacterial activity against colistin-resistant clinical isolate Pseudomonas aeruginosa PA114228 assessed as reduction in bacterial growth after 18 hrs by microbroth dilution method; format: functional; outline: as §5
[21] = test system: Pseudomonas aeruginosa; assay: Potentiation of tobramycin-induced antibiotic activity against Pseudomonas aeruginosa PAO1 assessed as MIC fold reduction at 8 ug/ml after 18 hrs by microbroth dilution method; format: functional; conditions: dose 8 µg/ml
[22] = test system: Pseudomonas aeruginosa; assay: Potentiation of ceftazidime-induced antibiotic activity against […] Pseudomonas aeruginosa PAO1 assessed as MIC fold reduction at 8 ug/ml after 18 hrs by microbroth dilution method; format: functional, organism-based; conditions: dose 8.0 µg/ml; outline: as §2
[23] = test system: Pseudomonas aeruginosa; assay: Potentiation of ceftolozane-induced antibiotic activity against Pseudomonas aeruginosa PAO1 assessed as MIC fold reduction at 8 ug/ml after 18 hrs by microbroth dilution method; format: functional; conditions: dose 8 µg/ml; outline: as §2

**Q.** What does the source list for `NC[C@H]1O[C@H](O[C@H]2[C@H](OCCCCc3cn(-c4ccc(NC(=O)c5cc(Cl)ccc5O)cc4)nn3)[C@@H](O[C@H]3O[C@H](CO)[C@@H](O)[C@H](N)[C@H]3O)[C@H](N)C[C@@H]2N)[C@H](N)C[C@@H]1O`?
**A.** FIC [1]: 0.5; FIC [2]: 0.5; FIC [3]: 1; fold change (FC) [4]: 4; fold change (FC) [5]: 4; fold change (FC) [6]: 4; fold change (FC) [7]: 4; Activity [8]: Active; FIC [9]: 1; MIC [10]: > 128 µg/mL; fold change (FC) [11]: 4; FIC [12]: 0.063; MIC [13]: > 128 µg/mL; fold change (FC) [14]: 4; fold change (FC) [15]: 4; MIC [16]: 0.125 µg/mL; FIC [17]: 0.25; fold change (FC) [18]: 4; MIC [19]: 128 µg/mL (≈ 153 µM); MIC [20]: 32 µg/mL (≈ 38.3 µM); fold change (FC) [21]: 4; Activity [22]: Active; fold change (FC) [23]: 4
